Experimental data collected from several papers.
Each line is one published result; the experiments were not run side by side.
Read-out: cell growth or viability

SMILES	cell line	technique	concentration	time	viability [%]
CC(=O)c1nn(-c2ccccc2Cl)/c(=N/N=C(\C)c2ccc(NC(=O)c3ccccc3)cc2)s1	HepG2	MTT	5 µM		6.09
CC(C)(C)c1cnc(CSc2cnc(NC(=O)C3CCN(CCCCCSc4cccc5c4CN(C4CCC(=O)NC4=O)C5=O)CC3)s2)o1 (stereo not shown)	HH	CCK-8	0.25 µM		0
CC(=NNC(=O)c1cccnc1)c1ccc(Nc2nnc(-c3ccc(Cl)cc3)c3ccccc23)cc1	HepG2	MTT	5 µM	24 h	3.2
CC(=O)Nc1ccc(/C(C)=N/N=c2\sc(C(C)=O)nn2-c2ccc(C)cc2)cc1	HepG2	MTT	0.312 µM		100
CC(C)(C)c1cnc(CSc2cnc(NC(=O)C3CCN(CCCCCCCCSc4cccc5c4C(=O)N(C4CCC(=O)NC4=O)C5=O)CC3)s2)o1 (stereo not shown)	HH	CCK-8	0.5 µM		0
CC(=O)c1nn(-c2ccc(C)cc2)/c(=N/N=C(\C)c2ccc(NC(=O)c3ccccc3)cc2)s1	HepG2	MTT	10 µM		6.81
CC(=NNC(=O)c1ccccc1Br)c1ccc(Nc2nnc(-c3ccc(Cl)cc3)c3ccccc23)cc1	HepG2	MTT	0.625 µM	24 h	21.2
CC(C)(C)c1cnc(CSc2cnc(NC(=O)C3CCN(CCCCSc4cccc5c4C(=O)N(C4CCC(=O)NC4=O)C5=O)CC3)s2)o1 (stereo not shown)	HH	CCK-8	1 nM		100
O=C(C=Cc1ccccc1)Nc1ccc(Oc2nnc(-c3ccc(Cl)cc3)c3ccccc23)cc1	HepG2	MTT	5 µM	24 h	2.49
CC(=NNC(=O)COc1ccc2c(C)c(Cc3ccccc3)c(=O)oc2c1C)c1ccc(Br)cc1	HepG2	MTT	100 µg/mL		34.7
